Laboratory results as given in ChEMBL document CHEMBL1255376, “Comparative surveillance study of telavancin activity against recently collected gram-positive clinical isolates from across the United States” (2008).
Converted amounts (≈) assume the structure as drawn.

Legend:
[1] = test system: Staphylococcus xylosus; assay: Antibacterial activity against methicillin-resistant coagulase-negative Staphylococcus xylosus clinical isolate by broth microdilution method; assay type: functional
Procedure, shortened: (§1)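 MICs by CLSI broth microdilution in frozen trays pre-loaded with serial dilutions of each agent. Quality-control strains run in parallel: E. faecalis ATCC 29212 and ATCC 51299, S. aureus ATCC 29213, S. pneumoniae ATCC 49619. Comparator susceptibility categories follow CLSI breakpoints. Methicillin resistance in staphylococci assigned from the oxacillin MIC.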

[2] = test system: Staphylococcus; assay: Antibacterial activity against methicillin-resistant coagulase-negative unspeciated Staphylococcus clinical isolate by broth microdilution method; assay type: functional; procedure, shortened: as §1
[3] = test system: Enterococcus faecalis; assay: Antibacterial activity against vancomycin-susceptible Enterococcus faecalis clinical isolate by broth microdilution method; assay type: functional; procedure, shortened: as §1
[4] = test system: Enterococcus faecalis; assay: Antibacterial activity against vancomycin- and teichoplanin-nonsusceptible Enterococcus faecalis clinical isolate by broth microdilution method; assay type: functional; procedure, shortened: as §1
[5] = test system: Enterococcus faecalis; assay: Antibacterial activity against vancomycin-resistant and teichoplanin-susceptible Enterococcus faecalis clinical isolate by broth microdilution method; assay type: functional; procedure, shortened: as §1
[6] = test system: Enterococcus faecium; assay: Antibacterial activity against vancomycin-susceptible Enterococcus faecium clinical isolate by broth microdilution method; assay type: functional
Procedure, shortened: (§2)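 MIC by CLSI broth microdilution in frozen microtiter trays holding serial dilutions of each agent, prepared from standard laboratory powders. E. faecalis ATCC 29212 and ATCC 51299, S. aureus ATCC 29213 and S. pneumoniae ATCC 49619 run in parallel as quality-control strains. Comparator susceptibility interpreted with CLSI breakpoints.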

[7] = test system: Enterococcus faecium; assay: Antibacterial activity against vancomycin- and teichoplanin-nonsusceptible Enterococcus faecium clinical isolate by broth microdilution method; assay type: functional; procedure, shortened: as §1
[8] = test system: Enterococcus faecium; assay: Antibacterial activity against vancomycin-resistant and teichoplanin-susceptible Enterococcus faecium clinical isolate by broth microdilution method; assay type: functional; procedure, shortened: as §1
[9] = test system: Streptococcus pyogenes; assay: Antibacterial activity against Streptococcus pyogenes clinical isolate by broth microdilution method; assay type: functional; procedure, shortened: as §2
[10] = test system: Streptococcus agalactiae; assay: Antibacterial activity against Streptococcus agalactiae clinical isolate by broth microdilution method; assay type: functional; procedure, shortened: as §2
[11] = Antibacterial activity against Streptococcus sp. Group C clinical isolate by broth microdilution method; assay type: functional; procedure, shortened: as §2
[12] = test system: Streptococcus sp.; assay: Antibacterial activity against Streptococcus sp. Group F clinical isolate by broth microdilution method; assay type: functional
Procedure, shortened: (§3)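 MIC by CLSI broth microdilution in frozen microtiter trays holding serial dilutions of each agent, prepared from standard laboratory powders. Comparator susceptibility interpreted with CLSI breakpoints.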

[13] = Antibacterial activity against Streptococcus sp. Group G clinical isolate by broth microdilution method; assay type: functional; procedure, shortened: as §2
[14] = test system: Streptococcus equinus; assay: Antibacterial activity against Streptococcus bovis clinical isolate by broth microdilution method; assay type: functional; procedure, shortened: as §2
[15] = test system: Streptococcus constellatus; assay: Antibacterial activity against Streptococcus constellatus clinical isolate by broth microdilution method; assay type: functional; procedure, shortened: as §2
[16] = test system: Streptococcus intermedius; assay: Antibacterial activity against Streptococcus intermedius clinical isolate by broth microdilution method; assay type: functional; procedure, shortened: as §2
[17] = test system: Streptococcus mitis; assay: Antibacterial activity against Streptococcus mitis clinical isolate by broth microdilution method; assay type: functional; procedure, shortened: as §2
[18] = test system: Streptococcus oralis; assay: Antibacterial activity against Streptococcus oralis clinical isolate by broth microdilution method; assay type: functional; procedure, shortened: as §2
[19] = test system: Streptococcus sanguinis; assay: Antibacterial activity against Streptococcus sanguinis clinical isolate by broth microdilution method; assay type: functional; procedure, shortened: as §2
[20] = test system: Streptococcus sp.; assay: Antibacterial activity against Streptococcus sp. clinical isolate by broth microdilution method; assay type: functional; procedure, shortened: as §3
[21] = test system: Staphylococcus aureus; assay: Antibacterial activity against daptomycin-nonsusceptible Staphylococcus aureus isolate 1171055 by broth microdilution method; assay type: functional; procedure, shortened: as §1
[22] = test system: Staphylococcus aureus; assay: Antibacterial activity against daptomycin-nonsusceptible Staphylococcus aureus isolate 1171063 by broth microdilution method; assay type: functional; procedure, shortened: as §1
[23] = test system: Staphylococcus aureus; assay: Antibacterial activity against daptomycin-nonsusceptible Staphylococcus aureus isolate 1176127 by broth microdilution method; assay type: functional; procedure, shortened: as §1
[24] = test system: Staphylococcus; assay: Antibacterial activity against daptomycin-nonsusceptible coagulase-negative Staphylococcus isolate 1285835 by broth microdilution method; assay type: functional; procedure, shortened: as §2
[25] = test system: Staphylococcus capitis; assay: Antibacterial activity against daptomycin-nonsusceptible Staphylococcus capitis isolate 1285355 by broth microdilution method; assay type: functional; procedure, shortened: as §2
[26] = test system: Staphylococcus aureus; assay: Antibacterial activity against daptomycin-nonsusceptible Staphylococcus aureus isolate 1285404 by broth microdilution method

CCCCCCCCCC(=O)N[C@@H](Cc1c[nH]c2ccccc12)C(=O)N[C@H](CC(N)=O)C(=O)N[C@@H](CC(=O)O)C(=O)N[C@@H]1C(=O)NCC(=O)N[C@@H](CCCN)C(=O)N[C@@H](CC(=O)O)C(=O)N[C@H](C)C(=O)N[C@@H](CC(=O)O)C(=O)NCC(=O)N[C@H](CO)C(=O)N[C@@H]([C@H](C)CC(=O)O)C(=O)N[C@@H](CC(=O)c2ccccc2N)C(=O)O[C@@H]1C
MIC90 [1]: 1 µg/mL (≈ 0.617 µM) | MIC50 [2]: 0.5 µg/mL (≈ 0.309 µM) | MIC90 [2]: 1 µg/mL (≈ 0.617 µM) | MIC50 [3]: 1 µg/mL (≈ 0.617 µM) | MIC90 [3]: 1 µg/mL (≈ 0.617 µM) | MIC [4]: 0.5 µg/mL (≈ 0.309 µM) | MIC50 [4]: 0.5 µg/mL (≈ 0.309 µM) | MIC90 [4]: 1 µg/mL (≈ 0.617 µM) | MIC [5]: 0.5 µg/mL (≈ 0.309 µM) | MIC50 [6]: 2 µg/mL (≈ 1.23 µM) | MIC90 [6]: 4 µg/mL (≈ 2.47 µM) | MIC50 [7]: 2 µg/mL (≈ 1.23 µM) | MIC90 [7]: 4 µg/mL (≈ 2.47 µM) | MIC50 [8]: 2 µg/mL (≈ 1.23 µM) | MIC90 [8]: 4 µg/mL (≈ 2.47 µM) | MIC50 [9]: 0.06 µg/mL (≈ 0.037 µM) | MIC90 [9]: 0.06 µg/mL (≈ 0.037 µM) | MIC50 [10]: 0.25 µg/mL (≈ 0.154 µM) | MIC90 [10]: 0.25 µg/mL (≈ 0.154 µM) | MIC50 [11]: 0.06 µg/mL (≈ 0.037 µM) | MIC90 [11]: 0.25 µg/mL (≈ 0.154 µM) | MIC50 [12]: 0.06 µg/mL (≈ 0.037 µM) | MIC90 [12]: 0.25 µg/mL (≈ 0.154 µM) | MIC50 [13]: 0.06 µg/mL (≈ 0.037 µM) | MIC90 [13]: 0.25 µg/mL (≈ 0.154 µM) | MIC50 [14]: 0.25 µg/mL (≈ 0.154 µM) | MIC90 [14]: 1 µg/mL (≈ 0.617 µM) | MIC50 [15]: 0.25 µg/mL (≈ 0.154 µM) | MIC90 [15]: 1 µg/mL (≈ 0.617 µM) | MIC50 [16]: 0.25 µg/mL (≈ 0.154 µM) | MIC90 [16]: 1 µg/mL (≈ 0.617 µM) | MIC50 [17]: 0.25 µg/mL (≈ 0.154 µM) | MIC90 [17]: 1 µg/mL (≈ 0.617 µM) | MIC50 [18]: 0.25 µg/mL (≈ 0.154 µM) | MIC90 [18]: 1 µg/mL (≈ 0.617 µM) | MIC50 [19]: 0.25 µg/mL (≈ 0.154 µM) | MIC90 [19]: 1 µg/mL (≈ 0.617 µM) | MIC50 [20]: 0.25 µg/mL (≈ 0.154 µM) | MIC90 [20]: 1 µg/mL (≈ 0.617 µM) | MIC [21]: > 1 µg/mL | MIC [22]: > 1 µg/mL | MIC [23]: > 1 µg/mL | MIC [24]: > 1 µg/mL | MIC [25]: > 1 µg/mL | MIC [26]: > 1 µg/mL
